# Assay results taken from ChEMBL document CHEMBL1132689, “New tetracyclic analogues of photochemotherapeutic drugs 5-MOP and 8-MOP: synthesis, DNA interaction, and antiproliferative activity” (J Med Chem, 1999).
# Calls of active or inactive are those of the source. The rule behind the calls is not given here.
# What was measured:
# [1] = test system: HL-60; assay: The compound was tested in vitro for growth inhibition against HL-60(human promyelocytic leukemia) cell line in the dark; assay type: functional, cell-based
# [2] = species: Cavia porcellus; assay: The compound was tested for photo antiproliferative activity and ability to induce erythema on guinea pig skin; --- = absent; assay type: functional, organism-based
# Summary of the method: (§1)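 Depilated albino guinea pigs (outbred Dunkin-Hartley) given topical ethanol solution on skin, new compounds up to 50 μg cm-2, 5-MOP and 8-MOP at 10 μg cm-2; kept dark 45 min, then treated skin irradiated with 20 kJ m-2 UVA (lamps emitting over 90% at 365 nm); erythema scored after 48 h.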
# [3] = test system: HeLa; assay: The compound was tested in vitro for growth inhibition against HeLa(human cervix adenocarcinoma) cell line in the presence of UVA(ultra violet A irradiated); assay type: functional, cell-based; conditions: light or radiation study
# Summary of the method: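 HeLa (F-12 with 10% heat-inactivated FCS) seeded 10^5/well for 24 h; medium changed to phenol red-free DMEM with test agent, 1 h later irradiated with UVA 0.793 J cm-2 at 365 nm; drug medium removed, cells kept 24 h in complete F-12; trypan blue viability; IC50 as 50% cell-number reduction versus control.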
# [4] = test system: HeLa; assay: The compound was tested in vitro for growth inhibition against HeLa(human cervix adenocarcinoma) cell line in the dark; assay type: functional, cell-based
# [5] = test system: HL-60; assay: The compound was tested in vitro for growth inhibition against HL-60(human promyelocytic leukemia) cell line in the presence of UVA(ultra violet A irradiated); assay type: functional, cell-based; conditions: HL-60, light or radiation study
# [6] = test system: Cavia porcellus; assay: The compound was tested for photo antiproliferative activity and ability to induce erythema on guinea pig skin; +++ = strong (without edema); assay type: functional, organism-based; summary of the method: as §1
# [7] = species: Cavia porcellus; assay: The compound was tested for photo antiproliferative activity and ability to induce erythema on guinea pig skin; +-- = mild; assay type: functional, organism-based; summary of the method: as §1
SMILES,IC50 [1] [µM],Formation of erythema [2],IC50 [3] [µM],IC50 [4] [µM],IC50 [5] [µM],Formation of erythema [6],Formation of erythema [7]
Cc1cc(=O)oc2cc3oc4ccccc4c3c(OCCCN(C)C)c12,9.2,inactive,2.8,> 20,0.73,,
COc1c2ccoc2cc2oc(=O)ccc12 [BERGAPTEN],> 20,,16.3,> 20,3.35,Active,
Cc1cc(=O)oc2c(O)c3oc4ccccc4c3cc12,> 20,inactive,> 20,> 20,> 20,,
COc1c2c(C)cc(=O)oc2cc2oc3ccccc3c12,> 20,inactive,> 20,> 20,4.5,,
Cc1cc(=O)oc2cc3oc4c(c3c(O)c12)CCCC4,> 20,inactive,> 20,> 20,7.3,,
COc1c2occc2cc2ccc(=O)oc12 [METHOXSALEN],> 20,,10,> 20,5.4,Active,
Cc1cc(=O)oc2c(OCCCN(C)C)c3oc4ccccc4c3cc12,4.2,inactive,0.08,9.6,0.6,,
Cc1cc(=O)oc2cc3oc4c(c3c(OCCCN(C)C)c12)CCCC4,13.8,,3.7,> 20,3.4,,+--
Cc1cc(=O)oc2cc3oc4ccccc4c3c(O)c12,> 20,inactive,> 20,> 20,> 20,,
Cc1cc(=O)oc2c(OCCCN(C)C)c3oc4c(c3cc12)CCCC4,12.4,,1.2,> 20,0.6,strong (without edema),
COc1c2c(C)cc(=O)oc2cc2oc3c(c12)CCCC3,> 20,inactive,4.6,> 20,4.9,,
COc1c2oc(=O)cc(C)c2cc2c1oc1ccccc12,> 20,inactive,> 20,> 20,6.4,,
Cc1cc(=O)oc2c(O)c3oc4c(c3cc12)CCCC4,> 20,inactive,> 20,> 20,> 20,,
COc1c2oc(=O)cc(C)c2cc2c3c(oc12)CCCC3,> 20,inactive,> 20,> 20,3.5,,
